Data taken from article PMC11897355 (Nature Communications, 2025).
Changes are numbered by the printed parent chain. “Also recorded” adds a separate entry of the source.

Legend:
WT GlyT1 [1] = target: T1, WT GlyT1 (Homo sapiens, UniProt P48067); assay: [3H]glycine kinetic uptake assay, WT GlyT1; assay type: cell-based
T1 sequence (P48067 1-652 isoform P48067-3): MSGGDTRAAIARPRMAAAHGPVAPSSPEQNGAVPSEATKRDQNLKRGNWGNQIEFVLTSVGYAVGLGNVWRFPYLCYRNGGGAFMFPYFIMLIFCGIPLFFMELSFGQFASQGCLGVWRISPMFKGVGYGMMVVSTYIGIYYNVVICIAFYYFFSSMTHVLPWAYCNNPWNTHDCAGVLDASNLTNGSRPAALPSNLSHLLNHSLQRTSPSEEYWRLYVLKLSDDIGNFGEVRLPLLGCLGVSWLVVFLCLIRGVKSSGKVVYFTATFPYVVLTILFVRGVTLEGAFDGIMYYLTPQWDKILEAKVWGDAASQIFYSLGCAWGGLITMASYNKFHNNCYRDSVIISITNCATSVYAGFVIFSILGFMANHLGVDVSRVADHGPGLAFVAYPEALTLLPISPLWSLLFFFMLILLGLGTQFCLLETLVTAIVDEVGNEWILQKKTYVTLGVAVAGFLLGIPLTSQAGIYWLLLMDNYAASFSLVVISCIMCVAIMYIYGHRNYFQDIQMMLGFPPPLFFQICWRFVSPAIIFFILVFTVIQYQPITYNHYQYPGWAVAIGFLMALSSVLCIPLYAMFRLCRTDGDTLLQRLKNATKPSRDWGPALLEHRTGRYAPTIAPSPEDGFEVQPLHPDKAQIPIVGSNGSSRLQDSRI

wild-type GlyT1 = target: T2, wild-type GlyT1 (Homo sapiens, UniProt P48067); assay: [3H]glycine uptake inhibition assay, wild-type GlyT1 in HEK-293F cells; assay type: cell-based; details: IC50, [3H]glycine uptake
T2 sequence (P48067 1-652 isoform P48067-3): T1 sequence (P48067 1-652 isoform P48067-3)
Method in brief: (§1)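 HEK-293F cells (2.5 × 10^6/mL) infected with baculovirus carrying wild-type or sequence-verified mutant human GlyT1. Cells collected after 15 h and washed in HEPES-Tris pH 7.4 uptake buffer, then preincubated 10 min with graded inhibitor. Uptake ran 1 min at 25 °C with 25 μM [3H]glycine/unlabeled glycine (1:2500). Two cold washes, lysis in 1% Triton X-100, scintillation counting. Uptake normalized to untreated cells. Three independent experiments in triplicate; IC50 fitted to mean data.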

GlyT1 = details: rat primary neurons; cited from earlier work
L422T GlyT1 mutant = target: T3, L422T GlyT1 mutant (Homo sapiens, UniProt P48067, L476T); assay: [3H]glycine uptake inhibition assay, GlyT1 L422T mutant; assay type: cell-based
T3 sequence (P48067 1-652 isoform P48067-3 L422T): T1 sequence (P48067 1-652 isoform P48067-3) with L422T
Method in brief: as §1

G319S GlyT1 mutant = target: T4, G319S GlyT1 mutant (Homo sapiens, UniProt P48067, G373S); assay: [3H]glycine uptake inhibition assay, GlyT1 G319S mutant; assay type: cell-based
T4 sequence (P48067 1-652 isoform P48067-3 G319S): T1 sequence (P48067 1-652 isoform P48067-3) with G319S
Method in brief: as §1

wild-type GlyT2 [2] = target: T5, wild-type GlyT2 (Homo sapiens, UniProt Q9Y345); details: cited from earlier work
T5 sequence (Q9Y345 1-797): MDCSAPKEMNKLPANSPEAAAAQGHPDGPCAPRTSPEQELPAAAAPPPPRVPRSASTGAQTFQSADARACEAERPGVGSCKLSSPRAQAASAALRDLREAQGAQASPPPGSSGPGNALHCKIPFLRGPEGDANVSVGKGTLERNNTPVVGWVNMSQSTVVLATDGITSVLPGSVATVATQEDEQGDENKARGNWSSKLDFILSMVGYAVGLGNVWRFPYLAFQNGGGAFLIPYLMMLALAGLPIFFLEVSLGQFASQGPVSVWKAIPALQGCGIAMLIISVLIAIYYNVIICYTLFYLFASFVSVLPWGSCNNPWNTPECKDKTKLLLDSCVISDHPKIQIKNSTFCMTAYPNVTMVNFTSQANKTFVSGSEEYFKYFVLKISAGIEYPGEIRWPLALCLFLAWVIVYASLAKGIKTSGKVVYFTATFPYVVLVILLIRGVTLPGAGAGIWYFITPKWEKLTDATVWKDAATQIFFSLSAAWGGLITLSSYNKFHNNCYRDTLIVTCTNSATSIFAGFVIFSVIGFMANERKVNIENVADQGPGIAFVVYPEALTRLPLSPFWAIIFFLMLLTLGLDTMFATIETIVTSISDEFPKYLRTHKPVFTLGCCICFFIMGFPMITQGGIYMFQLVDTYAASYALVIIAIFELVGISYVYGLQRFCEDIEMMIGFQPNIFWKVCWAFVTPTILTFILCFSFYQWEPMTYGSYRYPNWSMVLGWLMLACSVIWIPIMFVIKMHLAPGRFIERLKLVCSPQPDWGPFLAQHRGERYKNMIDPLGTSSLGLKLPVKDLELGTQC

S479G GlyT2 mutant = target: T6, S479G GlyT2 mutant (Homo sapiens, UniProt Q9Y345, S479G); assay: [3H]glycine uptake inhibition assay, GlyT2 S479G mutant; assay type: cell-based
T6 sequence (Q9Y345 1-797 S479G): T5 sequence (Q9Y345 1-797) with S479G

wild-type GlyT2 [3] = target: T5, wild-type GlyT2; assay: [3H]glycine uptake inhibition assay, wild-type GlyT2; assay type: cell-based
HEK-293F cells = assay: Cholesterol quantification after MβCD or wsCHOL treatment; assay type: cell-based, human
WT GlyT1 [4] = assay: Cell surface biotinylation and immunoblot; assay type: cell-based, human; details: 2.5 mg/mL and 3.5 mg/mL MβCD

NCC(=O)O [glycine]
Km (WT GlyT1 [1]; WT GlyT1, untreated cells): 126 µM

C[C@@H](Oc1ccc(S(C)(=O)=O)cc1C(=O)N1C[C@@H]2C[C@]2(c2cc(C(F)(F)F)on2)C1)C(F)(F)F [iclepertin]
IC50 (wild-type GlyT1; wild-type GlyT1): 0.162 ± 0.0196 µM | IC50 (GlyT1): 0.0052 ± 0.0012 µM | IC50 (L422T GlyT1 mutant): 5.25 ± 0.33 µM | inhibition of G319S mutant (G319S GlyT1 mutant): not inhibited; also recorded: no visible inhibition effect

CNCC(=O)O [sarcosine, N-methyl glycine]
inhibition of GlyT1 versus GlyT2 (wild-type GlyT2 [2]): can inhibit GlyT1 but not GlyT2 | IC50 (wild-type GlyT1; wild-type GlyT1, mean ± S.E.M.): 96.8 ± 13.7 µM | susceptibility of S479G GlyT2 to inhibition (S479G GlyT2 mutant): susceptibility similar to that of WT GlyT1 | sensitivity of WT GlyT2 to inhibition (wild-type GlyT2 [3]): not sensitive | IC50 (G319S GlyT1 mutant): 18600 ± 1550 µM | reduction of inhibitory potency on G319S compared to WT GlyT1 (G319S GlyT1 mutant): ~ 200 fold

Methyl-β-cyclodextrin [MβCD]
reduction of Vmax compared to WT GlyT1 (WT GlyT1 [1]; 2.5 mg/mL MβCD): about 19.6% | reduction of Vmax compared to WT GlyT1 (WT GlyT1 [1]; 3.5 mg/mL MβCD): ~26.7% | effect on Km values (WT GlyT1 [1]; 2.5 and 3.5 mg/mL MβCD): remained relatively unaffected | decrease of cholesterol content on the membrane (HEK-293F cells; 2.5 mg/mL MβCD): 10% | decrease of cholesterol content on the membrane (HEK-293F cells; 3.5 mg/mL MβCD): 20% | effect on surface expression of GlyT1 (WT GlyT1 [4]): without altering the surface expression
